Test results reported in ChEMBL document CHEMBL1828575, “Design, synthesis and antiproliferative activities of biarylolefins based on polyhydroxylated and carbohydrate scaffolds” (Eur J Med Chem, 2011).
Active and inactive are the calls of the source. No cut-off for these calls is given here.

Legend:
[1] = Inhibition of sheep brain tubulin polymerization; design: species or system Ovis aries
Ovis aries = species on record: Ovis aries; assay: Inhibition of sheep brain tubulin polymerization at 10 uM
Summary of the method: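 Microtubule protein from sheep brain, purified by two assembly/disassembly cycles (37 °C/0 °C), in 100 mM MES pH 6.6, 1 mM EGTA, 0.5 mM MgCl₂. Compounds in DMSO were tested at a single concentration, with incubation at 37 °C for 10 min and then 0 °C for 5 min before measuring assembly rate, following a modified Guénard protocol.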

- IC50 [1]: 7.9 µM
- tubulin polymerization inhibition call (active/not active) (Ovis aries): Active
SMILES: COc1ccc(C(=O)c2cc(OC)c(OC)c(OC)c2)cc1O [PHENSTATIN]
